The target of assay [1] is D(2) dopamine receptor (Rattus norvegicus) (UniProt P61169). As to the kind of experiment: Effect on DOPA accumulation in limbic and striatal regions of reserpine-pretreated rat brains. In kind it is functional, tissue-based. The following applies: Brain.
For assay [2] the target is unchanged. Description: Effect on extracellular DA levels in the striatal region of rat brain. In kind it is functional, tissue-based. The essentials:
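Awake, freely moving rats; test compound injected subcutaneously, with dose varying by compound. Extracellular striatal DA measured by microdialysis, analysing perfusates collected from implanted probes. The value is the maximum DA level between 20 and 100 min after administration, expressed as percent of saline controls.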

The subject of assay [3] is Rattus norvegicus. As to the kind of experiment: The in vivo effect of the compound (sc injection, 50 umol/kg) on DOPA accumulation in limbic and striatal regions of reserpine-pretreated rat brains. The format is functional, Brain.
Assay [4] deals with Rattus norvegicus. Description: The in vivo effect of the compound (sc,227uM/kg) on DOPA accumulation in limbic and striatal regions of the rat brain without reserpine pretreatment. The format is functional. In outline: (§1)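 No reserpine pretreatment. Rats given test compound subcutaneously, then the decarboxylase inhibitor NSD 1015. L-DOPA accumulated in limbic and striatal brain tissue was measured. The value is the maximum effect, selected at a dose where the dose-response curve had reached maximum, expressed as percent of controls.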

The test system of assay [5] is Rattus norvegicus. Description: The in vivo effect of the compound (sc injection, 107 umol/kg) on DOPA accumulation in limbic and striatal regions of reserpine-pretreated rat brains. The format is functional, Brain. The essentials: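 Rats pretreated with reserpine 18 h before subcutaneous test compound, then given the decarboxylase inhibitor NSD 1015. L-DOPA accumulation measured in limbic and striatal brain tissue. The value is the maximum effect, taken at a dose where the dose-response curve had reached maximum, expressed as percent of controls.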

Assay [6] concerns Rattus norvegicus. Description: The in vivo effect of the compound (sc,3.7uM/kg) on DOPA accumulation in limbic and striatal regions of the rat brain without reserpine pretreatment. The format is functional. In outline: as §1
The subject of assay [7] is Rattus norvegicus. Description: In vivo effect on DOPA accumulation in limbic and striatal regions of the rat brain without reserpine pretreatment. Details: unit not given beside the values. In kind it is functional, Limbic system.
In assay [8] the test system is Rattus norvegicus. As to the kind of experiment: The in vivo effect of the compound (sc injection, 227 umol/kg) on DOPA accumulation in limbic and striatal regions of reserpine-pretreated rat brains. The format is functional, Brain.

Here are results for 29 compounds from ChEMBL document CHEMBL1128505, “On the quantitative structure-activity relationships of meta-substituted (S)-phenylpiperidines, a class of preferential dopamine D2 autoreceptor ligands: modeling of dopamine synthesis and release in vivo by means of partial least squares regression” (1995).

Sequence of D(2) dopamine receptor (Rattus norvegicus) (P61169 whole entry): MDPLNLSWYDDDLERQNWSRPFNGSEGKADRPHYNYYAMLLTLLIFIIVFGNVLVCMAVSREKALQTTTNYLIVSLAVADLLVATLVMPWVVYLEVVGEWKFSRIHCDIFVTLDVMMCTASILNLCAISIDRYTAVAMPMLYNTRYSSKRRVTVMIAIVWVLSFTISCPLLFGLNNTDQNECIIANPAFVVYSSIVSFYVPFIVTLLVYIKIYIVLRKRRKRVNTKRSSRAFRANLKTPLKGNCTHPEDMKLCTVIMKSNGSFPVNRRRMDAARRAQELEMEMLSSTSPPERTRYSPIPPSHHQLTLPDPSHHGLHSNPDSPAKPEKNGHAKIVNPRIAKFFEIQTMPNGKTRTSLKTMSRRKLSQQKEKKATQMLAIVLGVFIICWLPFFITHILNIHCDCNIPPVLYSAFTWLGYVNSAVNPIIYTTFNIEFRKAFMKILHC

Take `CCCN1CCC[C@@H](c2cccc(CO)c2)C1`: the DOPA accumulation in assay [1] turned out to be 50. Moreover, the Activity in assay [2] is 191.

With `CCCN1CCC[C@@H](c2cccc(C(C)=O)c2)C1`, the DOPA accumulation in assay [1] amounted to 73. Further, the Activity in assay [2] stood at 196.

With `CCCCN1CCC[C@@H](c2cccc(C#N)c2)C1`, in the assay with Rattus norvegicus [3], the DOPA accumulation was found to be 71.

Regarding `C=CCN1CCC[C@@H](c2cccc(C#N)c2)C1`, the DOPA accumulation in assay [1] came out at 85. This compound also showed an Activity in assay [2] of 593.

In turn, `CCN1CCC[C@@H](c2cccc(C#N)c2)C1` showed an Activity in assay [2] of 223.

As to `CCCN1CCC[C@@H](c2cccc(OC)c2)C1`, the DOPA accumulation in assay [1] was found to be 66.

For the compound `Oc1cccc([C@@H]2CCCNC2)c1`, in the assay on Rattus norvegicus [4], the DOPA accumulation was determined as 44.

In the case of `CCCCN1CCC[C@@H](c2cccc(O)c2)C1`, the DOPA accumulation in the assay on Rattus norvegicus [5] was 22; in the assay with Rattus norvegicus [6] it was 86.

As to `C#Cc1cccc([C@@H]2CCCN(CCC)C2)c1`, in assay [2], the Activity came out at 270.

As to `CCCN1CCC[C@@H](c2cccc(OS(C)(=O)=O)c2)C1`, the DOPA accumulation in assay [1] was found to be 92; in the assay with Rattus norvegicus [7], 249. In assay [2], the Activity was found to be 239.

With `CCC(C)N1CCC[C@@H](c2cccc(C#N)c2)C1` (some centres not stated), the Activity in assay [2] was 282.

In the case of `CCCN1CCC[C@@H](c2cccc(Br)c2)C1`, the DOPA accumulation in assay [1] was 101. The Activity in assay [2] came to 372.

Turning to `CCCN1CCC[C@@H](c2cccc(O)c2)C1` [PRECLAMOL], the DOPA accumulation in the assay on Rattus norvegicus [8] amounted to 30. This compound returned an Activity in assay [2] of 400.

As to `CC(C)N1CCC[C@@H](c2cccc(O)c2)C1`, the DOPA accumulation in assay [1] came out at 18; in the assay with Rattus norvegicus [7], 47. For the same compound, the Activity in assay [2] is 56.

Take `CCCN1CCC[C@@H](c2cccc(N)c2)C1`: the DOPA accumulation in assay [1] was 91.

With `CCCN1CCC[C@@H](c2cccc(C=O)c2)C1`, in assay [1], the DOPA accumulation amounted to 83.

`CN1CCC[C@@H](c2cccc(OS(=O)(=O)C(F)(F)F)c2)C1`: in the assay on Rattus norvegicus [7], the DOPA accumulation is given as 157.

In assay [2], `CCCN1CCC[C@@H](c2cccc(-c3ccsc3)c2)C1` had an Activity of 106.

In the case of `CCCN1CCC[C@@H](c2cccc(S(C)(=O)=O)c2)C1`, in assay [1], the DOPA accumulation was 95. The Activity in assay [2] was determined as 293.

On to `Oc1cccc([C@@H]2CCCN(CCc3ccccc3)C2)c1`, for which the values for the DOPA accumulation in the assay with Rattus norvegicus [5] and in the assay on Rattus norvegicus [6] were 22 and 37, respectively.

`C=CCN1CCC[C@@H](c2ccccc2)C1` gave an Activity in assay [2] of 364.

As to `CN1CCC[C@@H](c2cccc(O)c2)C1`, the DOPA accumulation in the assay on Rattus norvegicus [5] is 20; in the assay with Rattus norvegicus [4], 51.

On to `CCCc1cccc([C@@H]2CCCN(CCC)C2)c1`, for which the DOPA accumulation is 62 in assay [1] and 190 in the assay with Rattus norvegicus [7].

`CCCN1CCC[C@@H](c2cccc(CC#N)c2)C1`: in assay [1], the DOPA accumulation came to 57.

With `CCCN1CCC[C@@H](c2cccc(SC)c2)C1`, the DOPA accumulation in the assay with Rattus norvegicus [3] came out at 92.

With `CCCN1CCC[C@@H](c2ccccc2)C1`, the DOPA accumulation is on record as 65 in the assay with Rattus norvegicus [3] and 140 in the assay with Rattus norvegicus [7]. The same compound showed an Activity in assay [2] of 543.

For `CCCCN1CCC[C@@H](c2cccc(OS(=O)(=O)C(F)(F)F)c2)C1`, the DOPA accumulation with Rattus norvegicus [7] came to 234.

Turning to `CCCN1CCC[C@@H](c2cccc(C#N)c2)C1`, in assay [1], the DOPA accumulation amounted to 105. In assay [2], this compound returned an Activity of 411.

In the case of `CCN1CCC[C@@H](c2cccc(OS(=O)(=O)C(F)(F)F)c2)C1`, in assay [2], the Activity is 143. Also, in the assay with Rattus norvegicus [7], the DOPA accumulation came to 286.
